Measurements as given in ChEMBL document CHEMBL3108710, “Discovery of a novel class of dimeric Smac mimetics as potent IAP antagonists resulting in a clinical candidate for the treatment of cancer (AZD5582)” (J Med Chem, 2013).
Values after ≈ are worked out from the molar mass of the structure shown. Active and inactive are the calls of the source. No cut-off for these calls is given here.

Legend:
[1] = molecular target: T1, Baculoviral IAP repeat-containing protein 2 (Homo sapiens, UniProt Q13490); experiment: Binding affinity to cIAP1 in human MDA-MB-231 cells assessed as induction of protein degradation after 1 hr by ELISA; assay type: cell-based
MDA-MB-231 = experiment: Antiproliferative activity against human MDA-MB-231 cells assessed as growth inhibition after 48 hrs by Alamar Blue assay; assay type: functional; conditions: MDA-MB-231, 48 h
[2] = molecular target: E3 ubiquitin-protein ligase XIAP (Homo sapiens, UniProt P98170); experiment: Displacement of AbuRPFK-5FAM from GST-tagged XIAP BIR3 domain (N252 to E350) (unknown origin) after 20 mins by fluorescence polarization assay
In short: (§1)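 Competitive fluorescence polarization binding assay. Measures displacement of a 5-carboxyfluorescein-tagged synthetic peptide from the AVPI groove of the isolated BIR domain.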

[3] = molecular target: T1, Baculoviral IAP repeat-containing protein 2; experiment: Displacement of AbuRPFK-5FAM from GST-tagged cIAP1 BIR3 domain (L250 to G350) (unknown origin) after 20 mins by fluorescence polarization assay; in short: as §1
[4] = Aqueous equilibrium solubility of compound in phosphate buffer at pH 7.4 after 24 hrs by HPLC-UV analysis; assay type: physicochemical
[5] = Elimination half life in Han Wistar rat at 0.2 mg/kg, iv by LC-MS/MS analysis; assay type: ADME, organism-based; design: dose 0.2 mg/kg, route intravenous; conditions: in vivo, read-out: beta t1/2 (converted)
In short: (§2)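 Rat PK after a single intravenous bolus. Parameters derived from plasma levels: total plasma clearance, steady-state volume of distribution, half-life and AUC.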

[6] = Volume of distribution at steady state in Han Wistar rat at 0.2 mg/kg, iv by LC-MS/MS analysis; assay type: ADME, organism-based; design: dose 0.2 mg/kg, route intravenous; conditions: in vivo, read-out: Vdss; in short: as §2
[7] = AUC in Han Wistar rat at 0.2 mg/kg, iv by LC-MS/MS analysis; assay type: ADME, organism-based; design: dose 0.2 mg/kg, route intravenous; conditions: plasma; in short: as §2
[8] = Total plasma clearance in Han Wistar rat at 0.2 mg/kg, iv by LC-MS/MS analysis; assay type: ADME, organism-based; design: dose 0.2 mg/kg, route intravenous; in short: as §2
[9] = Fraction unbound in human plasma at 10 uM by equilibrium dialysis method; assay type: ADME, cell-free
[10] = Apparent permeability from apical to basolateral side in human Caco2 cells; assay type: ADME, cell-based; conditions: Caco-2
[11] = Elimination half life in Han Wistar rat at 0.5 mg/kg, iv by LC-MS/MS analysis; assay type: ADME, organism-based; design: dose 0.5 mg/kg, route intravenous; conditions: in vivo, read-out: beta t1/2 (converted); in short: as §2
[12] = Volume of distribution at steady state in Han Wistar rat at 0.5 mg/kg, iv by LC-MS/MS analysis; assay type: ADME, organism-based; design: dose 0.5 mg/kg, route intravenous; conditions: in vivo, read-out: Vdss; in short: as §2
[13] = Total plasma clearance in Han Wistar rat at 0.5 mg/kg, iv by LC-MS/MS analysis; assay type: ADME, organism-based; design: dose 0.5 mg/kg, route intravenous; in short: as §2
[14] = AUC in Han Wistar rat at 0.5 mg/kg, iv by LC-MS/MS analysis; assay type: ADME, organism-based; design: dose 0.5 mg/kg, route intravenous; conditions: plasma; in short: as §2

T1 sequence (Q13490 whole entry): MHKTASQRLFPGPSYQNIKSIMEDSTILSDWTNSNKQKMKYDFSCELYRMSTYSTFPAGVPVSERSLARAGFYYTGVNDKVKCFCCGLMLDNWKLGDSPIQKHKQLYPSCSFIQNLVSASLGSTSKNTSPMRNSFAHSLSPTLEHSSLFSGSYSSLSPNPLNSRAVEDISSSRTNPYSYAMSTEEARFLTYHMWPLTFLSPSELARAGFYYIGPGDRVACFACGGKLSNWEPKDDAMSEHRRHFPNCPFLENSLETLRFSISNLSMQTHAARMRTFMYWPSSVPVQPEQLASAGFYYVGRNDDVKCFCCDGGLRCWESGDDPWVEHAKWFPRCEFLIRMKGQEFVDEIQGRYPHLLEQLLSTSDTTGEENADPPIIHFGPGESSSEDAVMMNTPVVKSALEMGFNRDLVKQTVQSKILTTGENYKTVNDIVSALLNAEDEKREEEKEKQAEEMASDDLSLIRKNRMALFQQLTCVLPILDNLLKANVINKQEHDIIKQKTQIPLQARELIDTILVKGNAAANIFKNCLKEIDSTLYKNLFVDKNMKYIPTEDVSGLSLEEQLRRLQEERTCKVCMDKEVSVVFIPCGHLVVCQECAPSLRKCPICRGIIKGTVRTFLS
E3 ubiquitin-protein ligase XIAP, sequence (P98170 whole entry, the tested form may be a part): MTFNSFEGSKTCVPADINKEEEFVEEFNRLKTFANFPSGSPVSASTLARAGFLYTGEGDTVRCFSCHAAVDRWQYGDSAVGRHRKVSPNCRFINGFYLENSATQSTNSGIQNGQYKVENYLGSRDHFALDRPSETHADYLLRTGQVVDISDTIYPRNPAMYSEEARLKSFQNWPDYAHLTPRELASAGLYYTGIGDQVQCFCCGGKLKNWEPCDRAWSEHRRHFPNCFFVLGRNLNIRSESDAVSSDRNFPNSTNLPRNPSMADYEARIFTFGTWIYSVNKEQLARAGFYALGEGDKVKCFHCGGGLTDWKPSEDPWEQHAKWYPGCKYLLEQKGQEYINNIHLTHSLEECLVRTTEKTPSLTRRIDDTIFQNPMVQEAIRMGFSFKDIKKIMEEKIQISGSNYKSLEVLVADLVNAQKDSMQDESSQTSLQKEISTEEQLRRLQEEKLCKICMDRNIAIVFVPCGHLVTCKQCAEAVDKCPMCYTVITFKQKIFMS

Compound	EC50 [1]	GI50 (MDA-MB-231)	further results
CN[C@@H](C)C(=O)N[C@@H](CCCCN)C(=O)N1CCC[C@H]1C(=O)N[C@H]1c2ccccc2C[C@H]1OCC#CC#CCO[C@@H]1Cc2ccccc2[C@@H]1NC(=O)[C@@H]1CCCN1C(=O)[C@H](CCCCN)NC(=O)[C@H](C)NC	> 370 nM	> 370 nM	–
CN[C@@H](C)C(=O)N[C@H](C(=O)N1CCC[C@H]1C(=O)N[C@H]1c2ccccc2C[C@H]1OCC#CC#CCO[C@@H]1Cc2ccccc2[C@@H]1NC(=O)[C@@H]1CCCN1C(=O)[C@@H](NC(=O)[C@H](C)NC)C1CCNCC1)C1CCNCC1	> 370 nM	> 370 nM	–
C#CCO[C@H]1CCc2ccccc2[C@@H]1NC(=O)[C@@H]1CCCN1C(=O)[C@@H](NC(=O)[C@H](C)NC)C(C)(C)C	10 nM	45 nM	IC50 [2]: 95 nM; IC50 [3]: 14 nM
CN[C@@H](C)C(=O)N[C@H](C(=O)N1CCC[C@H]1C(=O)N[C@H]1c2ccccc2C[C@H]1OCC#CC#CCO[C@@H]1Cc2ccccc2[C@@H]1NC(=O)[C@@H]1CCCN1C(=O)[C@@H](NC(=O)[C@H](C)NC)C1CCN(CCO)CC1)C1CCN(CCO)CC1	> 370 nM	> 370 nM	–
CN[C@@H](C)C(=O)N[C@H](C(=O)N1CCC[C@H]1C(=O)N[C@H]1c2ccccc2C[C@H]1OCC#CC#CCO[C@@H]1Cc2ccccc2[C@@H]1NC(=O)[C@@H]1CCCN1C(=O)[C@@H](NC(=O)[C@H](C)NC)C1CCN(C(C)=O)CC1)C1CCN(C(C)=O)CC1	> 370 nM	76 nM	–
C#CCO[C@H]1CCc2ccccc2[C@H]1NC(=O)[C@@H]1CCCN1C(=O)[C@@H](NC(=O)[C@H](C)NC)C(C)(C)C	126 nM	192 nM	IC50 [2]: 600 nM; IC50 [3]: 40 nM
CN[C@@H](C)C(=O)N[C@H](C(=O)N1CCC[C@H]1C(=O)N[C@H]1c2ccccc2C[C@H]1NC(=O)c1ccc(-c2ccc(C(=O)N[C@@H]3Cc4ccccc4[C@@H]3NC(=O)[C@@H]3CCCN3C(=O)[C@@H](NC(=O)[C@H](C)NC)C3CCCCC3)cc2)cc1)C1CCCCC1	15 nM	0.6 nM	inhibition [3]: Active
CN[C@@H](C)C(=O)N[C@H](C(=O)N1CCC[C@H]1C(=O)N[C@H]1c2ccccc2C[C@H]1OCC#CC#CCO[C@@H]1Cc2ccccc2[C@@H]1NC(=O)[C@@H]1CCCN1C(=O)[C@@H](NC(=O)[C@H](C)NC)C(C)(C)C)C(C)(C)C	0.4 nM	< 2.4 nM	Papp A→B [10]: < 0.1 ×10⁻⁶ cm/s; solubility thermodynamic at 24 h [4]: > 1000 µM
CN[C@@H](C)C(=O)N[C@H](C(=O)N1CCC[C@H]1C(=O)N[C@H]1c2ccccc2C[C@H]1NC(=O)c1ccc(C(=O)N[C@@H]2Cc3ccccc3[C@@H]2NC(=O)[C@@H]2CCCN2C(=O)[C@@H](NC(=O)[C@H](C)NC)C2CCCCC2)cc1)C1CCCCC1	124 nM	6 nM	half-life [11]: 396 min; Vd [12]: 1.4 L/kg; clearance [13]: 37 mL/min/kg; AUC [14]: 230 ng·h/mL; inhibition [3]: Active
C#CCO[C@@H]1CCc2ccccc2[C@H]1NC(=O)[C@@H]1CCCN1C(=O)[C@@H](NC(=O)[C@H](C)NC)C(C)(C)C	> 370 nM	2190 nM	IC50 [2]: 1310 nM; IC50 [3]: 290 nM
CN[C@@H](C)C(=O)N[C@H](C(=O)N1CCC[C@H]1C(=O)NC1(C(=O)NCC#CC#CCNC(=O)C2(NC(=O)[C@@H]3CCCN3C(=O)[C@@H](NC(=O)[C@H](C)NC)C3CCCCC3)Cc3ccccc3C2)Cc2ccccc2C1)C1CCCCC1	5 nM	13 nM	–

More lines, main results first:

EC50 [1]	GI50 (MDA-MB-231)	Compound	further results
0.2 nM	0.1 nM	CN[C@@H](C)C(=O)N[C@H](C(=O)N1CCC[C@H]1C(=O)N[C@H]1c2ccccc2CC[C@H]1OCC#CC#CCO[C@@H]1CCc2ccccc2[C@@H]1NC(=O)[C@@H]1CCCN1C(=O)[C@@H](NC(=O)[C@H](C)NC)C(C)(C)C)C(C)(C)C	solubility thermodynamic at 24 h [4]: > 1000 µM; half-life [5]: 30 min; Vd [6]: 1.9 L/kg; AUC [7]: 30 ng·h/mL; clearance [8]: 111 mL/min/kg
0.2 nM	< 0.1 nM	CN[C@@H](C)C(=O)N[C@H](C(=O)N1CCC[C@H]1C(=O)N[C@H]1c2ccccc2C[C@@H]1OCC#CC#CCO[C@H]1Cc2ccccc2[C@@H]1NC(=O)[C@@H]1CCCN1C(=O)[C@@H](NC(=O)[C@H](C)NC)C1CCCCC1)C1CCCCC1	–
0.2 nM	0.1 nM	CN[C@@H](C)C(=O)N[C@H](C(=O)N1CCC[C@H]1C(=O)N[C@@H]1CCN(CC#CC#CCN2CC[C@@H](NC(=O)[C@@H]3CCCN3C(=O)[C@@H](NC(=O)[C@H](C)NC)C3CCCCC3)c3ccccc32)c2ccccc21)C1CCCCC1	half-life [5]: 36 min; Vd [6]: 1.2 L/kg; AUC [7]: 40 ng·h/mL; clearance [8]: 68 mL/min/kg
0.3 nM	0.1 nM	CN[C@@H](C)C(=O)N[C@H](C(=O)N1CC=C[C@H]1C(=O)N[C@H]1c2ccccc2C[C@H]1OCC#CC#CCO[C@@H]1Cc2ccccc2[C@@H]1NC(=O)[C@@H]1C=CCN1C(=O)[C@@H](NC(=O)[C@H](C)NC)C1CCCCC1)C1CCCCC1	solubility thermodynamic at 24 h [4]: 77 µM (≈ 77.9 µg/mL); fraction unbound at 10 µM [9]: 0.029
2 nM	0.4 nM	CN[C@@H](C)C(=O)N[C@H](C(=O)N1CCC[C@H]1C(=O)N[C@H]1c2ccccc2C[C@H]1OCC#CC#CCO[C@@H]1Cc2ccccc2[C@@H]1NC(=O)[C@@H]1CCCN1C(=O)[C@@H](NC(=O)[C@H](C)NC)C(C)C)C(C)C	half-life [5]: 96 min; Vd [6]: 2.3 L/kg; AUC [7]: 76 ng·h/mL; clearance [8]: 44 mL/min/kg
2 nM	61 nM	CN[C@@H](C)C(=O)N[C@H](C(=O)N1CCC[C@H]1C(=O)N[C@@H]1c2ccccc2CC[C@H]1OCC#CC#CCO[C@@H]1CCc2ccccc2[C@H]1NC(=O)[C@@H]1CCCN1C(=O)[C@@H](NC(=O)[C@H](C)NC)C(C)(C)C)C(C)(C)C	–
3 nM	0.2 nM	CN[C@@H](C)C(=O)N[C@H](C(=O)N1CCC[C@H]1C(=O)N[C@H]1c2ccccc2C[C@H]1NC(=O)CCCCCCCCC(=O)N[C@@H]1Cc2ccccc2[C@@H]1NC(=O)[C@@H]1CCCN1C(=O)[C@@H](NC(=O)[C@H](C)NC)C1CCCCC1)C1CCCCC1	inhibition [3]: Active
4 nM	16 nM	C#CCO[C@@H]1CCc2ccccc2[C@@H]1NC(=O)[C@@H]1CCCN1C(=O)[C@@H](NC(=O)[C@H](C)NC)C(C)(C)C	IC50 [2]: 19 nM; IC50 [3]: 10 nM
0.6 nM	0.3 nM	CN[C@@H](C)C(=O)N[C@H](C(=O)N1CCC[C@H]1C(=O)N[C@H]1c2ccccc2CC[C@@H]1OCC#CC#CCO[C@H]1CCc2ccccc2[C@@H]1NC(=O)[C@@H]1CCCN1C(=O)[C@@H](NC(=O)[C@H](C)NC)C(C)(C)C)C(C)(C)C	–
0.6 nM	< 0.1 nM	CN[C@@H](C)C(=O)N[C@H](C(=O)N1CSC2(CC2)[C@H]1C(=O)N[C@H]1c2ccccc2C[C@H]1OCC#CC#CCO[C@@H]1Cc2ccccc2[C@@H]1NC(=O)[C@H]1N(C(=O)[C@@H](NC(=O)[C@H](C)NC)C2CCCCC2)CSC12CC2)C1CCCCC1	solubility thermodynamic at 24 h [4]: < 1 µM; fraction unbound at 10 µM [9]: < 0.01
0.5 nM	0.1 nM	CN[C@@H](C)C(=O)N[C@H](C(=O)N1CSC[C@H]1C(=O)N[C@H]1c2ccccc2C[C@H]1OCC#CC#CCO[C@@H]1Cc2ccccc2[C@@H]1NC(=O)[C@@H]1CSCN1C(=O)[C@@H](NC(=O)[C@H](C)NC)C(C)(C)C)C(C)(C)C	solubility thermodynamic at 24 h [4]: 268 µM (≈ 268 µg/mL); fraction unbound at 10 µM [9]: 0.107
4 nM	97 nM	CN[C@@H](C)C(=O)N[C@H](C(=O)N1CCC[C@H]1C(=O)N[C@@H]1c2ccccc2CC[C@@H]1OCC#CC#CCO[C@H]1CCc2ccccc2[C@H]1NC(=O)[C@@H]1CCCN1C(=O)[C@@H](NC(=O)[C@H](C)NC)C(C)(C)C)C(C)(C)C	–
0.1 nM	0.1 nM	CN[C@@H](C)C(=O)N[C@H](C(=O)N1[C@H](C(=O)N[C@H]2c3ccccc3C[C@H]2OCC#CC#CCO[C@@H]2Cc3ccccc3[C@@H]2NC(=O)[C@@H]2C[C@@H]3C[C@@H]3N2C(=O)[C@@H](NC(=O)[C@H](C)NC)C2CCCCC2)C[C@@H]2C[C@@H]21)C1CCCCC1	solubility thermodynamic at 24 h [4]: 48 µM (≈ 49.9 µg/mL); fraction unbound at 10 µM [9]: < 0.01
0.2 nM	0.1 nM	CN[C@@H](C)C(=O)N[C@H](C(=O)N1CSC[C@H]1C(=O)N[C@H]1c2ccccc2C[C@H]1OCC#CC#CCO[C@@H]1Cc2ccccc2[C@@H]1NC(=O)[C@@H]1CSCN1C(=O)[C@@H](NC(=O)[C@H](C)NC)C1CCCCC1)C1CCCCC1	solubility thermodynamic at 24 h [4]: < 1 µM; fraction unbound at 10 µM [9]: 0.011
